# Only some compounds are listed: those with a hit (about 3% of all), similar ones and a draw of the others.
# PfHsp90 yeast 2: reduces growth (ATP signal) of yeast expressing P. falciparum Hsp90. S. cerevisiae expressing PfHsp90, BacTiter-Glo ATP, 48 h; yeast lacking PDR1 and PDR3 efflux regulators. inhibition, % at 9.4 µM. 310,000 compounds, 0.32% hits. AID 504621;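 active = every replicate shows inhibition above about 80%, whatever the replicate mean, limit read from the data; inconclusive = mean inhibition reaches the set limit but some replicate falls short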;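 also: 0% = DMSO neutral controls and 100% = 20 µM radicicol positive controls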
# Glyco luc inh: N-linked glycosylation inhibition | D54 ERlucT glycosylation luciferase reporter, 24 h; percent of 100 nM tunicamycin response | reporter increase, % at 12.5 µM | 360,000 compounds, 0.23% hits;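 active = mean luciferase reporter signal, scaled so untreated is 0 and the glycosylation-blocking control 100, at or above a set limit in every replicate; inconclusive = mean reaches the limit but not every replicate does; inactive = mean below the limit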;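 also: luciferase carries N-glycosylation sites so blocking glycosylation raises the light; 0% = median of neutral control wells and 100% = median of 100 nM tunicamycin wells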
# PvdQ inh: P. aeruginosa PvdQ acylase inhibition | AID 488965 | 340,000 compounds, 0.063% hits | purified PvdQ acylase, fluorescence plate reader | inhibition, % at 10 µM; in the data active = inhibition above about 30%, passing the limit was not always enough; inconclusive = no clear call, values can overlap the other calls;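 also: 0% = vehicle neutral wells and 100% = reference inhibitor wells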
# T cruzi inh: blocks replication of Trypanosoma cruzi. T. cruzi beta-gal in NIH3T3, luminescence, 90 h. inhibition, % (test concentration not listed). AID 1885. 300,000 compounds, 1.4% hits;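 active = mean inhibition across valid replicates above about 55%, limit read from the data; inconclusive = mean below that limit but half or more replicates reach it; inactive = mean below it, under half of replicates reach it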;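 also: signal also drops with host cell toxicity which is not excluded here; 0% = plate median of DMSO wells and 100% = zero luminescence signal; higher percent means less beta-gal luminescence so fewer parasites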
#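 Material: NIH/3T3 host cells with β-galactosidase reporter T. cruzi; Input: 5,000 host fibroblasts per well; Medium: DMEM, 2% fetal bovine serum; Compound: 50 nL DMSO compound solution per well; Schedule: 3 h host attachment, then at least 90 h co-culture; Detection: luminescent β-galactosidase signal after 60 min lysis.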
# CaV13 FRET inh: Disruptors of the CACNA1D IQ motif to Ca2+-dependent inactivation inhibitor domain association, primary screening, Förster resonance energy transfer in intact living …; HEK cells, CFP/YFP FRET ICDI-IQ, plate reader, 10 min; percent FRET-ratio fall versus neutral wells; inhibition, % at 12.3 µM; AID 743397; 340,000 compounds, 0.098% hits;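 active = mean replicate inhibition of at least 30% and at least 1% of replicates passing that level; inconclusive = only one of the two criteria is met; inactive = neither criterion is met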;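 also: 0% = median of the neutral control wells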
# HSF-1 act: increases HSF-1 driven luciferase reporter signal; 300,000 compounds, 1.7% hits; activation, % at 9 µM; NIH3T3-HGL HSF-1 luciferase reporter, MG132, 8 h; 100% = twice DMSO control signal;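 active = mean replicate activation of at least 50% with a set share of replicates each reaching 50%; inconclusive = only one of those two conditions met; inactive = mean below 50% and too few replicates reaching it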;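 also: 0% = median of the neutral control wells and 100% = twice that signal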
# Active calls of the source: *; u = inconclusive; x = not tested or not shown.
SMILES,PfHsp90 yeast 2,Glyco luc inh,PvdQ inh,T cruzi inh,CaV13 FRET inh,HSF-1 act
CC(C)c1ccc2c(c1)[C@H]1OCC[C@H]1[C@@H](c1cccs1)N2,3,2,-15,-1,-5,122*
O=C(CC1(O)C(=O)Nc2ccc(Br)cc21)c1ccc2c(c1)OCO2 (stereo not given),28,1,-10,-17,-6,57*
O=C(O)CN=C(Nc1cc(Cl)cc(Cl)c1)NC(c1ccccc1)c1ccccc1,x,x,x,x,-11,x
COCCNC(=O)C1(C)CCCN(C(=O)c2ccc(C#N)cc2)C1 (stereo not given),x,2,x,x,-4,x
Cc1nc(-c2cccc(NS(=O)(=O)c3ccccc3)c2)cs1,-7,-3,-1,5,-7,19
CC(=O)N1CCN(c2ccc(N3CCN(Cc4ccccc4)[C@H](C)C3)c(C)c2)[C@@H](C)C1,x,x,x,x,-7,x
CN(C)c1cc[n+](CC(=O)c2ccc(-c3ccccc3)cc2)cc1,-14,3,6,56*,-5,-8
COC(=O)c1ccc(N=NN2CCCCCC2)cc1,24,-8,7,-2,-5,75*
COc1cc(-c2c(C(=O)c3ccccc3)[nH]c(N)c2C(=O)NCCc2c[nH]c3ccccc23)ccc1F,x,x,x,x,-15,x
COc1ccc(-c2csc(NC3CCCCC3)n2)c(OC)c1,-8,2,-19,8,-4,-21
CN(C)CCCN(C(=O)c1nc2ccccc2s1)c1nc2ccc(F)cc2s1,-18,1,-7,67*,9,-6
Cc1ccc(S(=O)(=O)N(C)C[C@H]2Oc3ccc(NC(=O)C4CCCCC4)cc3C(=O)N([C@H](C)CO)C[C@H]2C)cc1,-20,45*,-2,x,-7,x
COc1ccccc1/C=C/C=N/NC(=O)c1cccs1,-20,-2,-10,5,-4,61*
Cc1ccc(CN2CCC=CS2(=O)=O)cc1,x,x,x,x,-8,x
Cc1cc(NC(=O)/C(C#N)=C\c2ccc(-c3ccc(SC(F)F)cc3)o2)n(-c2ccccc2)n1,-19,1,-15,x,-31,x
Nc1c(C(=O)NCCc2ccc(Cl)cc2)sc2ccc(S(=O)(=O)N3CCCCC3)cc12,x,x,x,59*,6,63*
Cc1cccc(Oc2nc3ccccn3c(=O)c2/C=C(\C#N)C(=O)NC2CCS(=O)(=O)C2)c1 (stereo not given),-11,14,0,-8,-1,34
Nc1[nH]c(C(=O)c2ccccc2)c(-c2ccc(Cl)cc2)c1C(=O)c1c[nH]c2ccccc12,x,x,x,x,-8,x
COC(=O)C1=C(C)N(Cc2ccc(C(F)(F)F)cc2)C(=NCc2ccc3c(c2)OCO3)NC1c1cccc(Cl)c1 (stereo not given),x,x,x,x,-12,x
O=[N+]([O-])c1ccc(/C=[N+](\[O-])CCO)o1,9,5,-13,59*,-5,0
Cn1cc(CN2CCCC(CNC(=O)c3ccc4c(c3)OCO4)C2)c2ccccc21 (stereo not given),8,1,-24,66*,-2,-7
CC(C)=CCCC(C)c1cc(C(=O)NCCc2ccc(O)cc2)c(N)s1 (stereo not given),x,x,x,x,-10,x
CCN(CC)c1ncnc2c1ncn2[C@H]1CN(Cc2ccccc2)C[C@@H](COC(C)=O)O1,x,0,x,x,-10,x
CC(C)(C)c1nc(SCC(=O)Nc2nc3c(s2)CCCC3)c2ccccc2n1,-54,-16,4,59*,-9,3
Cc1ccnc(NC(=O)CCS(=O)(=O)c2ccccc2)c1,16,0,-8,-1,-4,19
SMILES,PfHsp90 yeast 2,Glyco luc inh,PvdQ inh,T cruzi inh,CaV13 FRET inh,HSF-1 act
CCN(CC)CCn1c2ccccc2c2nc3ccc([N+](=O)[O-])cc3cc21,9,70*,-8,43,-5,121*
O=C(Nc1ccc(Cl)c(Cl)c1)c1ccc2c(c1)OCO2,3,-12,-9,4,-4,88*
O=C(N/N=C/c1cc([N+](=O)[O-])ccc1O)c1cccc2ccccc12,19,-2,-17,55*,-6,15
COC(=O)c1ccc(-c2noc(CN(Cc3ccncc3)CC3CCCO3)n2)cc1 (stereo not given),3,1,2,57*,-4,0
FC(F)(F)c1cccc(NC(=S)Nc2ccc(Cl)c(Cl)c2)c1,9,1,-12,48,-10,-3
COC(=O)[C@]12C[C@H](CC(=O)NCc3cccc4ccccc34)C(=O)N(CCC3=CCCCC3)C1=C[C@H](C(C)(C)C)O[C@@H]2C,x,x,x,x,-8,x
O=C(Nc1ccccn1)c1csc2c1CCCC2,8,-2,7,-10,-3,53*

# Bioassay records: PubChem, Broad Institute
